Shown are actives, neighbours in structure and some others; about 11% of the full set was active somewhere.
D1 mod = D1 CRE-luciferase signal change, two-sided – cell-based, HEK293 D1, dopamine EC30, D1 allosteric modulator project, primary screen | 58,000 compounds, 5.9% hits | AID 641, 2007 | dopamine EC30 potentiation; actives deviate in either direction | B-score at 10 µM | D(1A) dopamine receptor (Homo sapiens), P21728;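 active means luminescence count or its row- and column-corrected plate score outside the 99.7% band of the plate's sample wells, on either side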
M1 ag = M1 muscarinic receptor agonists, primary screen, CHO-M1 cells, Fluo-4 calcium, agonist mode. Fluo-4 calcium fluorescence; active compounds read high. B-score at 10 µM. 64,000 compounds, 3% hits. AID 626, 2007;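 active means fluorescence rise, raw or as B-score row- and column-corrected plate score, outside the 99.7% band of its plate's samples, either direction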
M1 antagonist = antagonists of rat M1 muscarinic receptor. 64,000 compounds, 3.4% hits. B-score at 10 µM. Muscarinic acetylcholine receptor M1 (Rattus norvegicus), P08482. CHO-M1 cells, Fluo-4 calcium, ACh EC80 antagonist mode; active compounds read low. AID 628, 2007;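 active means calcium fluorescence response, raw or row-and-column corrected B-score, differing from the plate sample mean either way at a set confidence level, mostly lower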
S1P3 agonist = human S1P3 receptor agonists, primary screen, cell-based, primary and confirmation, NFAT-BLA reporter; activation, % at 4.5 µM; S1P3 NFAT-BLA reporter cells, agonism, FRET ratio; relative to 1 µM S1P, basal subtracted; 60,000 compounds, 0.1% hits; Sphingosine 1-phosphate receptor 3 (Homo sapiens), Q99500;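 active means activation above the screen-wide mean plus 3 SD, cut at about 4.5% in these data, passing the limit was not always enough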
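material = human S1P3 NFAT-BLA reporter CHO cells | schedule = 4 h compound at 37 °C, 2 h substrate at RT | measured by = fluorescent BLA substrate, ex 405 nm, em 460/535 nm ratio | controls = 1 µM S1P reference | replication = primary once, confirmation triplicate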
S1P1 ag pot = S1P1 agonists and agonism potentiators, primary screen, cell-based, primary and confirmation screens, CRE-bla reporter; activation, % at 9.5 µM; 56,000 compounds, 0.57% hits; S1P1 CRE-bla cells, forskolin, beta-lactamase FRET, potentiator mode; S1P1 agonist co-added at EC20, 2 nM; 100% = saturating reference agonist, 0% = basal;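 active means activation above a cutoff set at the mean activation of all tested compounds plus 3 SD, cut at about 54% in these data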;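 further: forskolin at 4 µM as EC80 and the EC20 agonist is SEW2871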
M1 ag confirm = rat M1 muscarinic receptor agonists, confirmation, CHO-M1 cells, Fluo-4 calcium, duplicate retest; shares compounds with M1 ag; Fluo-4 calcium fluorescence, agonist mode; actives lie on both sides; fluorescence change (max-min) at 10 µM; 1,700 compounds, 19% hits;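 active means fluorescence change differs from the solvent-only DMSO control mean at a set confidence level in both duplicate runs; inconclusive means differs from solvent-only control mean in just one of two runs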;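 further: an EC20 dose of acetylcholine follows compound addition during the same imaging run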
M4 ag counter = agonist activity at rat M4 receptor, confirmation, counter-screen for M1 allosteric modulator project, cell-based, agonist mode. shares compounds with M1 ag. fluorescence change (max-min) at 10 µM. CHO M4/Gqi5 cells, Fluo-4 calcium fluorescence; actives lie on both sides. AID 1741, 2009. 1,700 compounds, 9% hits;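 active means fluorescence change differing from the plate's solvent-only control wells at 99.7% confidence in both duplicates, whether higher or lower; inconclusive means differs from solvent controls in only one of two duplicates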
Target sequence (P08485 whole entry, looked up): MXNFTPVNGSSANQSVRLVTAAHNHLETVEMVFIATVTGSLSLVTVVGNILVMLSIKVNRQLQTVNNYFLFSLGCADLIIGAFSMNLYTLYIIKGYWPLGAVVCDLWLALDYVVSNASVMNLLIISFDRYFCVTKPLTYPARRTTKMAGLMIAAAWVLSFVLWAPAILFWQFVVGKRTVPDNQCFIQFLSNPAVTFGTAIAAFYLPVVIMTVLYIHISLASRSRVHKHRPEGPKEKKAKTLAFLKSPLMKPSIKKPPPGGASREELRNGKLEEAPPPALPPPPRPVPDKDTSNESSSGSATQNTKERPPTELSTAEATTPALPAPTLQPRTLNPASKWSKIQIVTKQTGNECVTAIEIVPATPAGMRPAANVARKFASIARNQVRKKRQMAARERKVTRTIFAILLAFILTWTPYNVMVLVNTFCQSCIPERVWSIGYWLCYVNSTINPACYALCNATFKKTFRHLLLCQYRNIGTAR
Hits are given with their value; 0 = inactive; ? = inconclusive; - = no result given.

SMILES	D1 mod	M1 ag	M1 antagonist	S1P3 agonist	S1P1 ag pot	M1 ag confirm	M4 ag counter
CCOC(=O)Cc1csc(NC(=O)CSc2nnc(-n3nc(C)cc3C)c3ccccc23)n1	0	4.7	0	0	0	0	0
COc1ccc(N2CCN(C(c3ccccc3)c3nnnn3Cc3ccc(F)cc3)CC2)cc1 (centres undefined)	0	0	0	0	0	-	-
Cc1oc(-c2ccccc2F)nc1CN1CCC(C(=O)NC2CCCCCCC2)CC1	0	0	0	0	0	-	-
Cc1cc(C)cc(OCC(=O)Nc2cccc(-c3nc4ncccc4o3)c2)c1	0	6.75	0	0	0	0	0
Cc1ccc(S(=O)(=O)N2CCN(C3CC(=O)N(Cc4ccccc4)C3=O)CC2)cc1C (centres undefined)	0	0	0	0	0	-	-
COCCn1c(C)cc(C(=O)COc2nc3ccccc3nc2C)c1C	0	5.2	0	0	0	0	0
CCCn1c(SCC(=O)Nc2ccccc2-c2ccccc2)nnc1-c1ccoc1C	0	0	0	0	0	-	-
C[C@H](NC(=O)C1(c2ccccc2)CCN(C(=O)[C@H]2CSCN2C(=O)OC(C)(C)C)CC1)C(=O)O	0	0	0	0	0	-	-
COc1ccc(C2C(C(C)=O)=C(C)N=c3s/c(=C/c4ccc5c(c4)OCO5)c(=O)n32)cc1 (centres undefined)	0	3.85	0	-	-	0	0
Cc1cc(C)nc(SCC(=O)NCc2ccco2)n1	0	2.4	0	0	-	-22	0
O=C(OCc1cccs1)c1ccccc1NS(=O)(=O)c1ccc2c(c1)OCCO2	0	4	0	0	0	0	0
CN1CCN(c2nc3nonc3nc2N2CCN(C)CC2)CC1	0	0	0	0	0	-	-
CCCCn1nnnc1NCc1cccc(OC)c1OC	0	0	0	0	0	-	-
N#CC1=C(N)SC(N)=C(C#N)C1CCC1CCCCC1	0	6.3	0	0	0	0	0
Cc1ccccc1OCc1nc(-c2ccccc2)no1	0	-2.4	0	0	-	0	0
CN(CC1CCCO1)S(=O)(=O)c1ccc(C(=O)Nc2nc(-c3ccccn3)cs2)cc1 (centres undefined)	0	9.6	0	0	0	0	0
COC(=O)C1=C(C)N(C)C(C)=C(C(=O)OC)C1c1ccccn1	0	0	0	0	0	-	-
O=C(CSc1ncc(-c2ccc(F)cc2)[nH]1)Nc1cccc(O)c1	0	0	0	0	0	-	-
Fc1ccccc1N1CCN(c2nc3ccccc3n3nnnc23)CC1	0	12	0	0	0	?	0
CCn1ncc(C2=NOC(C(=O)Nc3cccc(C(C)=O)c3)C2)c1C (centres undefined)	0	0	0	0	0	-	-
COc1ncnc2c1NC(=O)CS2	0	0	0	0	0	-	-
O=C(c1ccco1)N1CCN(C(=O)C(Sc2ccccc2)c2ccccc2)CC1 (centres undefined)	0	3.85	0	0	0	?	0
CCCCCCNC(=O)C(C#N)c1nc2ccccc2nc1N1CCOCC1 (centres undefined)	0	156	0	0	0	179	1619
CCOc1ccc(CC(=O)Nc2c(C(N)=O)oc3ccc(Br)cc23)cc1OCC	-	3.1	0	0	0	0	0
NC(=O)c1nsc(C(=O)N(CC(=O)NCc2ccc3c(c2)OCO3)C2CCCC2)c1N	0	0	0	0	0	-	-
SMILES	D1 mod	M1 ag	M1 antagonist	S1P3 agonist	S1P1 ag pot	M1 ag confirm	M4 ag counter
CN1C(=O)C(O)(CC(=O)c2ccccn2)c2cc(Br)ccc21 (centres undefined)	-	-2.7	0	0	0	?	0
COc1ccccc1C(=O)Nc1c2c(nn1-c1cccc(C)c1C)CS(=O)C2 (centres undefined)	0	0	0	0	0	-	-
N=c1c(S(=O)(=O)c2ccccc2)cc2c(=O)n3ccccc3nc2n1Cc1ccco1	0	9	0	0	0	0	0
CC(C(=O)OCc1nnc(-c2ccccc2)o1)N1C(=O)c2ccccc2C1=O (centres undefined)	-	-2.2	0	-	-	0	0
COc1ccccc1-n1c(SCC(N)=O)nnc1-c1ccccc1	0	0	0	0	0	-	-
CCCCN(C)CCn1c(=S)[nH]c2ccc(N3CCOCC3)cc2c1=O	0	0	0	-	-	-	-
COc1cc(S(=O)(=O)NCCc2ccc3c(c2)OCO3)ccc1-n1cnnn1	0	0	0	0	0	-	-
COc1ccc(-c2[nH]c(-c3ccc(F)cc3)nc2SCC(=O)NCc2ccco2)cc1OC	0	0	0	0	0	-	-
O=C(c1ccco1)N1CCN(CC(=O)N2c3ccccc3CCc3ccccc32)CC1	-	0	0	0	0	-	-
CCCCCNC(=O)C(C#N)c1nc2ccccc2nc1N1CCCC1 (centres undefined)	0	282	-2.4	0	0	1609	1437
COc1cc(C(=O)Nc2ccccn2)cc(OC)c1OC	-	0	0	0	0	-	-
Cc1nc(SCC(=O)NCc2ccco2)c2c3c(sc2n1)CCCC3	-	0	0	0	0	-	-
COc1ccc(-n2c(NC(=O)c3ccco3)c(C#N)c3nc4ccccc4nc32)cc1	0	27	0	0	0	0	0
N#C/C(=C\c1ccc(O)c(O)c1)S(=O)(=O)c1ccccc1	0	22	0	0	0	0	0
CCOC(=O)C1CCCN(CC(=O)NC2=Nc3ccccc3N=C(C)C2c2ccccc2)C1 (centres undefined)	0	7.35	0	0	0	-31.4	0
CC1(C)CC(=O)C=C(NCC2CCCO2)C1 (centres undefined)	-	0	0	0	0	-	-
O=C(c1ccc(-c2ccccc2)cc1)N1CCN(C(=O)c2ccco2)CC1	0	0	0	0	0	-	-
CC(=O)Nc1ccc(OCC(O)CN2CCN(c3ccc(C)c(Cl)c3)CC2)cc1 (centres undefined)	-2.6	1.9	0	0	-	0	0
O=S(=O)(O)c1nnc2sc3ccccc3n12	0	0	0	0	0	-	-
CCNc1nc(NCC)n2c(SCc3ccc(F)cc3)nnc2n1	-	-	-	0	0	-	-
CCOc1ccccc1NC(=O)CSc1nnc(-c2ccccc2Cl)n1Cc1ccco1	0	0	0	0	0	-	-
CC(=O)NC1(C(F)(F)F)C(=O)Nc2c1c(=O)n(C)c(=O)n2C (centres undefined)	0	0	0	0	0	-	-
O=C(NC1CCCCC1)N(Cc1cc2cc3c(cc2[nH]c1=O)OCCO3)CC1CCCO1 (centres undefined)	-	0	0	0	0	-	-

Screening results from PubChem.
